ChEMBL document CHEMBL5696442, “Discovery of type II inhibitors of TGFβ-activated kinase 1 (TAK1) and mitogen-activated protein kinase kinase kinase kinase 2 (MAP4K2)” (J Med Chem, 2015)

Key:
[1] = molecular target: Tyrosine-protein kinase ABL1 (Homo sapiens, UniProt P00519); assay: Inhibition of ABL ACT labeling site in human Huh-7 cell lysate at 1 uM by KiNativ Profiling analysis relative to control; format: subcellular
[2] = molecular target: T1, Serine/threonine-protein kinase Nek9 (Homo sapiens) (UniProt Q8TD19); assay: Inhibition of NEK9 Lys1 labeling site harbouring TEDDSLVVWKEVDLTR in human A-375 cells at 0.5 uM by KiNativ Profiling analysis relative to control; format: cell-based
T1 sequence (whole entry): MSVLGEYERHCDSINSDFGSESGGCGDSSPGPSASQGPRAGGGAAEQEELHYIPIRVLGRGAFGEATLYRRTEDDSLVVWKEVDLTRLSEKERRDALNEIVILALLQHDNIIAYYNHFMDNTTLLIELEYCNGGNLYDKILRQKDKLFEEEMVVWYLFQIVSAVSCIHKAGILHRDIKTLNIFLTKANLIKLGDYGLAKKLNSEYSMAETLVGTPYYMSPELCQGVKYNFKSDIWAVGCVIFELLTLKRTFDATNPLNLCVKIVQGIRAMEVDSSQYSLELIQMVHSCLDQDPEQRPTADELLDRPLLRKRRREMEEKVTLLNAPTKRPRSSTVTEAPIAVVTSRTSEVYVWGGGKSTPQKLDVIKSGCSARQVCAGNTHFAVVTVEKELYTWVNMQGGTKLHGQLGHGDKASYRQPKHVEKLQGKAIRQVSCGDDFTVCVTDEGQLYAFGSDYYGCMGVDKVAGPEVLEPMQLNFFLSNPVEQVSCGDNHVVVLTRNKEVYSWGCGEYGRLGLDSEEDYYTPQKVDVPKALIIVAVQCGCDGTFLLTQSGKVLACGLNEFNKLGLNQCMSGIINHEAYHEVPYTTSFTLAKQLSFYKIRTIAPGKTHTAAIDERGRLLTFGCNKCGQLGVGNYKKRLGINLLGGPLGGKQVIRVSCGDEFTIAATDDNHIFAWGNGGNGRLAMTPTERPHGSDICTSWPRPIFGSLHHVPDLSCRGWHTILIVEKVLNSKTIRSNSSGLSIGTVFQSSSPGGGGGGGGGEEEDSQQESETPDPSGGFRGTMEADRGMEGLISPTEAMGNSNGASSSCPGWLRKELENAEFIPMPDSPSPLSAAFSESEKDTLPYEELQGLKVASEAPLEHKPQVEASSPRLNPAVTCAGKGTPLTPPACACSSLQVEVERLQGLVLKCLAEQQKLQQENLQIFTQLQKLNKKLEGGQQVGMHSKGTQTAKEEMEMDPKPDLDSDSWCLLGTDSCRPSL

[3] = molecular target: eIF-2-alpha kinase GCN2 (Homo sapiens) (UniProt Q9P2K8); assay: Inhibition of GCN2 domain2 Lys1 labeling site in human A-375 cells at 5 uM by KiNativ Profiling analysis relative to control; format: cell-based
Chain of eIF-2-alpha kinase GCN2 (Homo sapiens) (Q9P2K8 whole entry, the tested form may be a part): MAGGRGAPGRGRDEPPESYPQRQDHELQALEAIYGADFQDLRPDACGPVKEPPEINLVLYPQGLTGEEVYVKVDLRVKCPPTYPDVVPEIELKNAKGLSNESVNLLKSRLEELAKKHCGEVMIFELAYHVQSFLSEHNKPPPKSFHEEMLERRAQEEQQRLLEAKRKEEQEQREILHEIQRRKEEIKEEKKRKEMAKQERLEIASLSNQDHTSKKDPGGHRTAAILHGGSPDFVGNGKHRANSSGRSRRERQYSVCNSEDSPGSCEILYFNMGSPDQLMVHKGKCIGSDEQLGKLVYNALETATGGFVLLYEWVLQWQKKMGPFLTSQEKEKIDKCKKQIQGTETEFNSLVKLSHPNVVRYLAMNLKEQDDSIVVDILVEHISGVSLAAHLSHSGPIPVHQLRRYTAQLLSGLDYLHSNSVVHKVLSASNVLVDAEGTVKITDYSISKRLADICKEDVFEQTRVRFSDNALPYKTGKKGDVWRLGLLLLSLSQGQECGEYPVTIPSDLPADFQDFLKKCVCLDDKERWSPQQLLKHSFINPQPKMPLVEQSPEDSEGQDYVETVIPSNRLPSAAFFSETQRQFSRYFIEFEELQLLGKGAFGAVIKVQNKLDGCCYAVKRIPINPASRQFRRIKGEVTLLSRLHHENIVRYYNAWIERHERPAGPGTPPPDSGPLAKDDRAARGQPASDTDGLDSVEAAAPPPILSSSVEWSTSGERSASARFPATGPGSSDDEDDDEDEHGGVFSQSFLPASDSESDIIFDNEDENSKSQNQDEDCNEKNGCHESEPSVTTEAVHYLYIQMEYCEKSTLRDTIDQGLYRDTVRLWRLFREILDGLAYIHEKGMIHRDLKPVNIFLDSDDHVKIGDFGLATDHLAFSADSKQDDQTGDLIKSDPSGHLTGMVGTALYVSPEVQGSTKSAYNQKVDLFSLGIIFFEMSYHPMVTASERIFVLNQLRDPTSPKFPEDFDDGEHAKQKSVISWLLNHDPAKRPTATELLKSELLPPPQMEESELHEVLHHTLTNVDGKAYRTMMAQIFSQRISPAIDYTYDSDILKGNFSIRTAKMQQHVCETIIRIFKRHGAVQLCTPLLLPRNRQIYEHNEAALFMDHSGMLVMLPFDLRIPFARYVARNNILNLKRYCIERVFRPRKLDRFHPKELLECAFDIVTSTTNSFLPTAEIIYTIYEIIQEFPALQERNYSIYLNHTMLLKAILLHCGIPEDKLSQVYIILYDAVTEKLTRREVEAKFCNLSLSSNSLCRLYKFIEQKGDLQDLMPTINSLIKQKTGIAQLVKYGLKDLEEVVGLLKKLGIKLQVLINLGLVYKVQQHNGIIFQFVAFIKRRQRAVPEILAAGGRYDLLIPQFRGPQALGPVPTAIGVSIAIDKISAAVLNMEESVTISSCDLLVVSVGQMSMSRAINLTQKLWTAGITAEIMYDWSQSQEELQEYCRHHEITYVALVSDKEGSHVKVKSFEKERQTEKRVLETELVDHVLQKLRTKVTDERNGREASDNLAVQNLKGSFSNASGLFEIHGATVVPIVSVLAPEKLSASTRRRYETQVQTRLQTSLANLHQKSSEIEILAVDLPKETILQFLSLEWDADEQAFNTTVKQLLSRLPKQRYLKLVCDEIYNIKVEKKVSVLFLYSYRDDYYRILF

[4] = molecular target: Serine/threonine-protein kinase 38-like (Homo sapiens) (UniProt Q9Y2H1); assay: Inhibition of NDR2 Lys2 labeling site in human A-375 cells at 0.05 uM by KiNativ Profiling analysis relative to control; format: cell-based
Chain of Serine/threonine-protein kinase 38-like (Homo sapiens) (Q9Y2H1 2-464 limits assumed): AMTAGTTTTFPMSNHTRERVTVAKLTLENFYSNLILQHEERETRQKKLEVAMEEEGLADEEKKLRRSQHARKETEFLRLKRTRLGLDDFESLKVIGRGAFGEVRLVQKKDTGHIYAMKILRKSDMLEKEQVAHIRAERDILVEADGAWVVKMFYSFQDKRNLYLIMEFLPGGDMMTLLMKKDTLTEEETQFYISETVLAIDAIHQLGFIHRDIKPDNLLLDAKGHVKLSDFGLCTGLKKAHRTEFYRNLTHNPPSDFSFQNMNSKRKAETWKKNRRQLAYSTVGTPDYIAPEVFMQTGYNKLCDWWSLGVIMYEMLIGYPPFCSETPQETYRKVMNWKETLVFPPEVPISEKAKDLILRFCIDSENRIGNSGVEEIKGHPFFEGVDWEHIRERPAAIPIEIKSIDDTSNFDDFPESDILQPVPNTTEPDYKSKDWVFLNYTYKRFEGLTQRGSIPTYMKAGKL

[5] = molecular target: DNA-PK/Ku70/Ku85 (Homo sapiens) (UniProt P78527+P12956+P13010); assay: Inhibition of DNAPK ATP labeling site harbouring EHPFLVKGGEDLR in human A-375 cells at 0.05 uM by KiNativ Profiling analysis relative to control; format: cell-based
[6] = molecular target: T2, Scaffold protein ILK (Homo sapiens) (UniProt Q13418); assay: Inhibition of ILK Lys1 labeling site in human A-375 cells at 5 uM by KiNativ Profiling analysis relative to control; format: cell-based
T2 sequence (whole entry): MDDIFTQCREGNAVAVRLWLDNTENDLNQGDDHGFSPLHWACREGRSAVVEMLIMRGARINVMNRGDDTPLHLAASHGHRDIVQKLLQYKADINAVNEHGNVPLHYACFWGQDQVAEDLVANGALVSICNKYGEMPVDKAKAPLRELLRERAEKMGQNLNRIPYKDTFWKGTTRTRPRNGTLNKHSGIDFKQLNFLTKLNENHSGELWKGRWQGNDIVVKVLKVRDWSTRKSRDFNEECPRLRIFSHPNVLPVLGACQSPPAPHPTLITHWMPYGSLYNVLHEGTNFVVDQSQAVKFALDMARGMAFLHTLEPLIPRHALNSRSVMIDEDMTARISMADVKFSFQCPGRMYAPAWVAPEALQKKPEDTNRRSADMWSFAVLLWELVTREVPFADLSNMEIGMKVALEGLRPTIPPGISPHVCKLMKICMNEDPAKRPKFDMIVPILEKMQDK

[7] = molecular target: Cyclin-dependent kinase 11B (Homo sapiens) (UniProt P21127); assay: Inhibition of CDK11 Lys2 labeling site in human A-375 cells at 0.05 uM by KiNativ Profiling analysis relative to control; format: cell-based
Chain of Cyclin-dependent kinase 11B (Homo sapiens) (P21127 whole entry): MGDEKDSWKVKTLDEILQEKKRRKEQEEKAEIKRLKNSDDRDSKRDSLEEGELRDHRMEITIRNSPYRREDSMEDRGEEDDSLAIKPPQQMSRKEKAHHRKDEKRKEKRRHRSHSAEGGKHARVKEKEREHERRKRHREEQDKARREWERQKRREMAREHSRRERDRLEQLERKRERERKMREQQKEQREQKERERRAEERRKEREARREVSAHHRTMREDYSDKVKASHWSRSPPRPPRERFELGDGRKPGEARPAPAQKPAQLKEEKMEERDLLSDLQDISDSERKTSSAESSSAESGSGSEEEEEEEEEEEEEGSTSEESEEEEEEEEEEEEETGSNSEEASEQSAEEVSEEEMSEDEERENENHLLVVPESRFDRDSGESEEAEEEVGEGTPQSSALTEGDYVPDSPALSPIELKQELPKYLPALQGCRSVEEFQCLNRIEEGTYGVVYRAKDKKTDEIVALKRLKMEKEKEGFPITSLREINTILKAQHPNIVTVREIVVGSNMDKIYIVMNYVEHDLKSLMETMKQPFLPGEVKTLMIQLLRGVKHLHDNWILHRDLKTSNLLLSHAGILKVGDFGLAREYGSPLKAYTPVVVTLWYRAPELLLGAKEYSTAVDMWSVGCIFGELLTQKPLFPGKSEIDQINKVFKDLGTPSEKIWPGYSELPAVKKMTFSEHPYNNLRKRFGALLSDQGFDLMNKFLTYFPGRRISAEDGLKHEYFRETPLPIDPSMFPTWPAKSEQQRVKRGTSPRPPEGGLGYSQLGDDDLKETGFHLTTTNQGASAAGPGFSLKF

[8] = molecular target: Aurora kinase B (Homo sapiens) (UniProt Q96GD4); assay: Inhibition of AurB ATP Loop labeling site in human A-375 cells at 0.5 uM by KiNativ Profiling analysis relative to control; format: cell-based
Chain of Aurora kinase B (Homo sapiens) (Q96GD4 whole entry): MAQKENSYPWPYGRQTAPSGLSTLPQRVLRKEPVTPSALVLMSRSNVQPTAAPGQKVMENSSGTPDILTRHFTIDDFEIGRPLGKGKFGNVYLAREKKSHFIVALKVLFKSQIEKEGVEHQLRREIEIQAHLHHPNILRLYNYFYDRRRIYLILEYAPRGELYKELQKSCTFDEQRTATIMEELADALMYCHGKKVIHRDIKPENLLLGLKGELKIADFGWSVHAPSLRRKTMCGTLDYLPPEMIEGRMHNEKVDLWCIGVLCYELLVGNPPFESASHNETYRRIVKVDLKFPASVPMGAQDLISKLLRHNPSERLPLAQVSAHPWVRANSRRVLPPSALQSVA
Summary of the method: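 Live A375 melanoma cells were treated with compound at 5 or 0.5 μM, then lysed. The lysates were labeled with a lysine-reactive ATP or ADP-biotin probe. Kinase protection from probe labeling was measured by KiNativ.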

[9] = molecular target: T3, Mixed lineage kinase domain-like protein (Homo sapiens) (UniProt Q8NB16); assay: Inhibition of MLKL Lys1 labeling site in human A-375 cells at 0.05 uM by KiNativ Profiling analysis relative to control; format: cell-based
T3 sequence (whole entry): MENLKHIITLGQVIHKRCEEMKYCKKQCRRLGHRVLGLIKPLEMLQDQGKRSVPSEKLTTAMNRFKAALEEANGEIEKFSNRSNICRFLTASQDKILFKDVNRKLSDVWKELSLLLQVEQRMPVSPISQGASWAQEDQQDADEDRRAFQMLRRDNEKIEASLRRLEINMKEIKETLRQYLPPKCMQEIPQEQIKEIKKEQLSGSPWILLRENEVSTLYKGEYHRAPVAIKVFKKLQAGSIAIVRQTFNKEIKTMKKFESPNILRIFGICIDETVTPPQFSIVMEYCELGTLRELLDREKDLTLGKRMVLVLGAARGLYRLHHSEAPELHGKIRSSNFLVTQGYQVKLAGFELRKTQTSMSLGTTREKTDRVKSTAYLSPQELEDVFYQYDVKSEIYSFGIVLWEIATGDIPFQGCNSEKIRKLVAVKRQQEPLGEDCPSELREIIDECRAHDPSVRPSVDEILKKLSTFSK

[10] = molecular target: Protein kinase C alpha type (Homo sapiens) (UniProt P17252); assay: Inhibition of PKCa Lys2 labeling site in human A-375 cells at 5 uM by KiNativ Profiling analysis relative to control; format: cell-based
[11] = molecular target: TRAF2 and NCK-interacting protein kinase (Homo sapiens) (UniProt Q9UKE5); assay: Inhibition of ZC2/TNIK Lys1 labeling site in human A-375 cells at 5 uM by KiNativ Profiling analysis relative to control; format: cell-based
[12] = molecular target: Calcium/calmodulin-dependent protein kinase type II subunit delta (Homo sapiens) (UniProt Q13557); assay: Inhibition of CaMK2d Lys1 labeling site in human A-375 cells at 0.05 uM by KiNativ Profiling analysis relative to control; format: cell-based
Chain of Calcium/calmodulin-dependent protein kinase type II subunit delta (Homo sapiens) (Q13557 whole entry): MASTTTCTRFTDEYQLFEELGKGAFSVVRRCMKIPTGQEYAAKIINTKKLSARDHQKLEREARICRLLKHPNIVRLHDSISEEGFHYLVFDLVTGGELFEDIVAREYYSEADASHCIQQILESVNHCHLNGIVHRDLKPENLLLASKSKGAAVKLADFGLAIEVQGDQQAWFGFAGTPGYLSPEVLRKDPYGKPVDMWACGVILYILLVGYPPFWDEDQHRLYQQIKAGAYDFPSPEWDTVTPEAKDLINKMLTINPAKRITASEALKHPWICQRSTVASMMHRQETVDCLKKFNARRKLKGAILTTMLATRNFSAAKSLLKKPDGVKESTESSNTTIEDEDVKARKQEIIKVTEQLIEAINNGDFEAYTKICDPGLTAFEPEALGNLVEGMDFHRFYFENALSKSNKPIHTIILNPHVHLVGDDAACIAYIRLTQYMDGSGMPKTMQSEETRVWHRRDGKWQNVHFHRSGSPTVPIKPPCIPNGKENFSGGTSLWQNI

Compound	inhibition [1] [%]	inhibition [2] [%]	inhibition [3] [%]	inhibition [4] [%]	inhibition [5] [%]	inhibition [6] [%]	inhibition [7] [%]	inhibition [8] [%]	inhibition [9] [%]	inhibition [10] [%]	inhibition [11] [%]	inhibition [12] [%]
CNc1cc(Oc2cc(C(=O)Nc3cc(-n4cnc(C)c4)cc(C(F)(F)F)c3)ccc2C)ncn1	59.7	–	–	–	–	–	–	–	–	–	–	–
CNc1cc(Oc2cc(C(=O)Nc3cc(N4CCN(C)CC4)cc(C(F)(F)F)c3)ccc2C)ncn1	49.4	–	–	–	–	–	–	–	–	–	–	–
CCN1CCN(Cc2ccc(NC(=O)c3ccc(C)c(Oc4ccnc5[nH]ccc45)c3)cc2C(F)(F)F)CC1	–	-1.5	37.6	14.8	-9.3	-9.9	32.1	31.2	14.8	51	> 95	13.1
CCN1CCN(Cc2ccc(NC(=O)c3ccc(C)c(/C=C/c4cnc5[nH]ccc5c4OC)c3)cc2C(F)(F)F)CC1	–	-5	81.1	11.6	9.9	-8.7	-9.4	30.2	12.8	50.2	> 95	14
